ChEMBL document CHEMBL4130485, “Inhibitors of Yellow Fever Virus replication based on 1,3,5-triphenyl-4,5-dihydropyrazole scaffold: Design, synthesis and antiviral evaluation” (Eur J Med Chem, 2017)

Key:
[1] = Cytotoxicity against golden hamster BHK21 cells assessed as decrease in cell viability after 72 hrs by MTT assay; type: cell-based, Mesocricetus auratus, BHK-21
Method in brief: (§1)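 Uninfected MDBK (6×10^5 cells/mL, 10% horse serum) or BHK (1×10^6 cells/mL, 10% FBS) cells in MEM-Earle with serial compound dilutions at 37 °C, 5% CO2, run in parallel with the antiviral assays. Viability read by MTT after 72 h. CC50 by linear regression; mean of three determinations.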

Yellow fever virus [2] = assay: Antiviral activity against Yellow fever virus 17D vaccine (Stamaril Pasteur J07B01) infected in golden hamster BHK21 cells assessed as protection against virus-induced cytopathic effect after 3 to 4 days by MTT assay; type: functional, organism-based; conditions: BHK-21
Method in brief: (§2)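 BHK-21 cells (MDBK for BVDV) seeded at 5×10^4 (BHK) or 3×10^4 (MDBK) cells/well and grown overnight to confluence. Infected at m.o.i. 0.01 in maintenance MEM-Earle with 0.5% inactivated FBS. Serial compound dilutions added 2 h later (final 100, 20, 4, 0.8 µM; DMSO ≤0.1%). Viability read by MTT after 3–4 days at 37 °C. EC50 obtained by linear regression against untreated controls; mean of three determinations.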

Human orthopneumovirus = assay: Antiviral activity against Human respiratory syncytial virus A2 ATCC VR 1540 infected in African green monkey Vero 76 cells assessed as protection against virus-induced cytopathic effect after 5 days by crystal violet staining-based plaque reduction assay; type: functional, organism-based; conditions: ATCC VR 1540, Vero 76, 120 h
[3] = Selectivity index, ratio of CC50 for golden hamster BHK21 cells to EC50 for Yellow fever virus 17D; type: toxicity; conditions: read-out: Ratio CC50/EC50
Method in brief: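 Selectivity index calculated as BHK-21 CC50 divided by YFV EC50, both from MTT assays.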

[4] = tested on: Vesicular stomatitis Indiana virus; assay: Antiviral activity against Vesicular stomatitis virus Indiana ATCC VR 158 infected in African green monkey Vero 76 cells assessed as protection against virus-induced cytopathic effect after 2 days by crystal violet staining-based plaque reduction assay; type: functional, organism-based; conditions: ATCC VR 158, Vero 76, 48 h
[5] = Cytotoxicity against human MT4 cells assessed as decrease in cell viability after 96 hrs by MTT assay; type: cell-based
Method in brief: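 Exponentially growing MT-4 cells seeded at 1×10^5 cells/mL in RPMI-1640 with 10% FBS and incubated with serial compound dilutions at 37 °C, 5% CO2. Viability read by MTT after 96 h. CC50 by linear regression versus untreated controls.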

Yellow fever virus [6] = assay: Potency index, ratio of azauridine EC50 to compound EC50 for Yellow fever virus 17D vaccine (Stamaril Pasteur J07B01); type: functional
[7] = Antiviral activity against Human enterovirus B Faulkner ATCC VR 185 infected in African green monkey Vero 76 cells assessed as protection against virus-induced cytopathic effect after 3 days by crystal violet staining-based plaque reduction assay; type: functional, cell-based; conditions: Faulkner ATCC VR 185, Vero 76, 72 h
[8] = tested on: Mammalian orthoreovirus 1; assay: Antiviral activity against Reovirus 1 infected in golden hamster BHK21 cells assessed as protection against virus-induced cytopathic effect after 3 to 4 days by MTT assay; type: functional, organism-based; conditions: Mammalian orthoreovirus 1, BHK-21; method in brief: as §2
dengue virus type 2 = assay: Antiviral activity against Dengue virus type 2 clinical isolate infected in golden hamster BHK21 cells assessed as protection against virus-induced cytopathic effect after 3 to 4 days by MTT assay; type: functional, organism-based; conditions: BHK-21; method in brief: as §2
[9] = Cytotoxicity against bovine MDBK cells assessed as decrease in cell viability after 72 hrs by MTT assay; type: cell-based, Bos taurus; conditions: cattle; method in brief: as §1
West Nile virus = assay: Antiviral activity against West Nile virus clinical isolate infected in golden hamster BHK21 cells assessed as protection against virus-induced cytopathic effect after 3 to 4 days by MTT assay; type: functional, organism-based; conditions: BHK-21; method in brief: as §2
[10] = Cytotoxicity against African green monkey Vero 76 cells assessed as decrease in cell viability after 48 to 96 hrs by MTT assay; type: cell-based; conditions: chlorocebus sabaeus
Method in brief: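 Vero 76 cells seeded at 5×10^5 cells/mL in D-MEM with 10% FBS and incubated with serial compound dilutions at 37 °C, 5% CO2. Viability read by MTT after 48–96 h. CC50 by linear regression versus untreated controls.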

Human alphaherpesvirus 1 = assay: Antiviral activity against Human herpesvirus 1 KOS ATCC VR 1493 infected in African green monkey Vero 76 cells assessed as protection against virus-induced cytopathic effect after 3 days by crystal violet staining-based plaque reduction assay; type: functional, organism-based; conditions: Human alphaherpesvirus 1, KOS, Vero 76, 72 h
[11] = tested on: Human immunodeficiency virus 1; assay: Antiviral activity against HIV1 3B infected in human MT4 cells assessed as protection against virus-induced cytopathic effect after 4 days by MTT assay; type: functional, organism-based; conditions: Human immunodeficiency virus 1, 3B, MT4, 96 h
Method in brief: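 MT-4 cells (1×10^4/well) in RPMI with serial compound dilutions, infected with 100 CCID50 HIV-1 (m.o.i. 0.01). Viability read by MTT after 4 days at 37 °C. EC50 for 50% protection from cytopathicity obtained by linear regression versus untreated controls; mean of three determinations.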

[12] = tested on: Bovine viral diarrhea virus 1; assay: Antiviral activity against Bovine viral diarrhea virus NADL ATCC VR 534 infected in bovine MDBK cells assessed as protection against virus-induced cytopathic effect after 3 to 4 days by MTT assay; type: functional, organism-based, Bovine viral diarrhea virus 1-NADL; conditions: Bovine viral diarrhea virus isolates and strains, ATCC VR 534, MDBK; method in brief: as §2
Vaccinia virus = assay: Antiviral activity against Vaccinia virus Lister ATCC VR 1549 infected in African green monkey Vero 76 cells assessed as protection against virus-induced cytopathic effect after 3 days by crystal violet staining-based plaque reduction assay; type: functional, organism-based; conditions: Orthopoxvirus vaccinia, ATCC VR 1549, Vero 76, 72 h
Enterovirus C = assay: Antiviral activity against Enterovirus C Sabin […] infected in African green monkey Vero 76 cells assessed as protection against virus-induced cytopathic effect after 2 days by crystal violet staining-based plaque reduction assay; type: functional, organism-based; conditions: Vero 76, 48 h
[13] = Selectivity index, ratio of CC50 for African green monkey Vero 76 cells to EC50 for Human coxsackievirus B5 Faulkner; type: toxicity; conditions: read-out: Ratio CC50/EC50
Method in brief: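 Selectivity index calculated as Vero 76 CC50 (MTT) divided by CVB-5 plaque-reduction EC50.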

| Compound | CC50 at 72 h [1] [µM] | EC50 (Yellow fever virus [2]) [µM] | EC50 (Human orthopneumovirus) [µM] | selectivity ratio [3] | EC50 [4] [µM] | CC50 at 96 h [5] [µM] | Ratio EC50 (Yellow fever virus [6]) | EC50 [7] [µM] | EC50 [8] [µM] | EC50 (dengue virus type 2) [µM] | CC50 at 72 h [9] [µM] | EC50 (West Nile virus) [µM] | CC50 [10] [µM] | EC50 (Human alphaherpesvirus 1) [µM] | EC50 [11] [µM] | EC50 [12] [µM] | EC50 (Vaccinia virus) [µM] | EC50 (Enterovirus C) [µM] | selectivity ratio [13] |
| --- | --- | --- | --- | --- | --- | --- | --- | --- | --- | --- | --- | --- | --- | --- | --- | --- | --- | --- | --- |
| NS(=O)(=O)c1ccc(N2N=C(c3ccc(Oc4ccccc4)cc3)CC2c2ccccc2F)cc1 (stereo unspecified) | 32 to 34 | 1.9 | > 96 | 17.9 | > 96 | 36 | 10 | 7 | > 32 | > 34 | 36 | > 34 | 96 | > 96 | > 36 | > 36 | > 96 | > 96 | 13.7 |
| NS(=O)(=O)c1ccc(N2N=C(c3ccc(Oc4ccccc4)cc3)CC2c2ccc(F)cc2)cc1 (stereo unspecified) | 8 to 9 | 1.8 | > 25 | 5 | > 25 | 33 | 10 | 6 | > 8 | > 9 | 6 | > 9 | 25 | > 25 | > 33 | > 6 | > 25 | > 25 | 4.2 |
| NS(=O)(=O)c1ccc(N2N=C(c3ccc(Oc4ccccc4)cc3)CC2c2ccc(Cl)cc2)cc1 (stereo unspecified) | 7 to 8 | 1.9 | > 88 | 4.2 | > 88 | 9 | 10 | > 88 | > 7 | > 8 | 19 | > 8 | 88 | > 88 | > 9 | > 19 | > 88 | > 88 |  |
| Cc1ccccc1C1CC(c2ccc(OCc3ccccc3)cc2)=NN1c1ccc(S(N)(=O)=O)cc1 (stereo unspecified) | 20 to 22 | 1.8 | > 100 | 12.2 | > 100 | ≥ 100 | 10 | > 100 | > 20 | > 22 | > 100 | > 22 | 100 | > 100 | > 100 | > 100 | > 100 | > 100 |  |
| NS(=O)(=O)c1ccc(N2N=C(c3ccc(Oc4ccccc4)cc3)CC2c2cccc(Cl)c2)cc1 (stereo unspecified) | 9 to 10 | 2.2 | > 88 | 4.5 | > 88 | 8 | 10 | > 88 | > 9 | > 10 | 6 | > 10 | 88 | > 88 | > 8 | > 6 | > 88 | > 88 |  |
| Cc1ccc(C2CC(c3ccccc3)=NN2c2ccc(S(N)(=O)=O)cc2)cc1 (stereo unspecified) | 7 to 8 | 2.2 | > 20 | 3.6 | > 20 | 40 | 10 | > 20 | > 7 | > 8 | 32 | > 8 | 20 | > 20 | > 40 | > 32 | > 20 | > 20 |  |
| NS(=O)(=O)c1ccc(N2N=C(c3ccc(Oc4ccccc4)cc3)CC2c2ccccc2Cl)cc1 (stereo unspecified) | 8 to 9 | 1.8 | > 29 | 5 | > 29 | 40 | 10 | 10.5 | > 8 | > 9 | 5 | > 9 | 29 | > 29 | > 40 | > 5 | > 29 | > 29 | 2.8 |
| NS(=O)(=O)c1ccc(N2N=C(c3ccccc3)CC2c2ccc(F)cc2)cc1 (stereo unspecified) | 12 to 13 | 2.6 | > 23 | 5 | > 23 | 45 | 10 | > 23 | > 12 | > 13 | 18 | > 13 | 23 | > 23 | > 45 | > 18 | > 23 | > 23 |  |
| Cc1cc(CCCOc2c(C)cc(-c3noc(C(F)(F)F)n3)cc2C)on1 [PLECONARIL] |  |  |  |  |  |  |  | 0.005 |  |  |  |  | 83 |  |  |  |  | 2.7 | 16000 |
